Measurements: ChEMBL document CHEMBL4811317, “Inhibitory activities of anthraquinone and xanthone derivatives against transthyretin amyloidogenesis” (Bioorg Med Chem, 2021)
In brackets after ≈: the same amount, converted by molar mass. Each block holds one molecule with its values, some of them ahead of it. Activity calls are given as the source filed them. The calls are words filed in the database; no cut-off is given here.

Columns and labels:
Transthyretin = Transthyretin (Homo sapiens, UniProt P02766, V50M); test: Inhibition of acid-mediated aggregation of TTR V30M mutant (unknown origin) expressed in Escherichia coli pretreated for 30 mins at pH 7 followed by protein dilution in acetate buffer and further incubated for 96 hrs at pH 4.6 by thioflavin-T fluorescence assay
[1] = biological target: Transthyretin (Homo sapiens) (UniProt P02766); test: Binding affinity to TTR V30M mutant (unknown origin) expressed in Escherichia coli by isothermal titration calorimetry
[2] = Metabolic stability in Sprague-Dawley rat liver microsomes assessed as residual rate at 1 uM preincubated for 5 mins followed by NADPH addition and measured after 30 mins by LC-MS/MS analysis; assay type: ADME, Microsome; details: time 35 min, read-out: Stabilty
Summary of the method: (§1)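 Rat liver microsomes 0.2 mg/mL with 1 μM compound, 1 mM EDTA, 0.1 M phosphate pH 7.4; 5 min preincubation, then 1 mM NADPH (final) added, 30 min at 37 °C, 60 rpm. Quenched in cold acetonitrile/internal standard, supernatant by LC-MS/MS against time zero. CLint scaled with 44.8 mg protein/g liver, 40.0 g liver/kg. At least two technical replicates.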

[3] = Metabolic stability in Sprague-Dawley rat liver microsomes assessed as residual rate at 1 uM measured after 30 mins by LC-MS/MS analysis; assay type: ADME, Microsome; details: read-out: Stabilty
[4] = Aqueous solubility of the compound in pH 1.2 JP1 fluid measured after 4 hrs ny HPLC-UV analysis; assay type: physicochemical
Summary of the method: (§2)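 Test compound diluted from 10 mM DMSO stock 2:165 into JP 1st fluid (pH 1.2) or JP 2nd fluid (pH 6.8); mixed 4 h at 37 °C with rotation at 1000 rpm, then filtered through 0.45 μm PVDF by centrifugation. At least two technical replicates.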

[5] = Aqueous solubility of the compound in pH 6.8 JP2 fluid measured after 4 hrs by HPLC-UV analysis; assay type: physicochemical; summary of the method: as §2
[6] = Permeability of the compound at 10 uM measured after 4 hrs by PAMPA based LC-MS analysis; assay type: ADME; details: read-out: permeability
Summary of the method: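 PAMPA on pre-coated plates: donor 10 μM compound in 5% DMSO/0.1 M phosphate pH 6.4, acceptor 5% DMSO/0.1 M phosphate pH 7.4; 4 h at 37 °C without agitation. Donor, acceptor and initial donor solutions quantified by LC-MS/MS; recovery above 90%. Antipyrine, metoprolol, sulfasalazine as references. At least two technical replicates.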

[7] = Intrinsic clearance in Sprague-Dawley rat liver microsomes at 1 uM preincubated for 5 mins followed by NADPH addition and measured after 30 mins by LC-MS/MS analysis; assay type: ADME, Microsome; details: time 35 min, read-out: CLH; summary of the method: as §1
[8] = Protein binding in Sprague-Dawley rat plasma assessed as unbound fraction at 1 uM measured after 4 hrs by equilibrium dialysis assay; assay type: ADME, cell-free
Summary of the method: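 Rat plasma spiked at 1 μM, equilibrium dialysis (8K MWCO) against 0.1 M phosphate pH 7.4 for 4 h at 37 °C, 1000 rpm. Unbound fraction = buffer/plasma concentration ratio. At least two technical replicates.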

[9] = Cmax in Sprague-Dawley rat at 1 mg/kg, iv measured up to 8 hrs by LC-MS/MS analysis; assay type: ADME, organism-based; parameters: route intravenous, dose 1 mg/kg, time <=8; details: in vivo
Summary of the method: (§3)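 Male Sprague Dawley rats (7 weeks old, n = 2) given compound in 10% DMSO/0.1 M phosphate pH 8.5, i.v. or p.o. Caudal-vein blood at 5 min (i.v.), 15, 30 min, 1, 2, 4, 8 h; plasma precipitated with acetonitrile/IS, LC-MS/MS. Non-compartmental analysis; bioavailability = AUC∞(p.o.)/AUC∞(i.v.).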

[10] = Elimination half life in Sprague-Dawley rat at 1 mg/kg, iv measured up to 8 hrs by LC-MS/MS analysis; assay type: ADME, organism-based; details: in vivo, read-out: beta t1/2 (converted); summary of the method: as §3
[11] = AUC infinity in Sprague-Dawley rat at 1 mg/kg, iv measured up to 8 hrs by LC-MS/MS analysis; assay type: ADME, organism-based; parameters: route intravenous, dose 1 mg/kg, time <=8; details: in vivo
[12] = Total clearance in Sprague-Dawley rat at 1 mg/kg, iv measured up to 8 hrs by LC-MS/MS analysis; assay type: ADME, organism-based; details: in vivo; summary of the method: as §3
[13] = Volume of distribution at steady state in Sprague-Dawley rat at 1 mg/kg, iv measured up to 8 hrs by LC-MS/MS analysis; assay type: ADME, organism-based; details: in vivo, read-out: Vdss; summary of the method: as §3
[14] = Bioavailability in Sprague-Dawley rat at 1 mg/kg, iv measured up to 8 hrs by LC-MS/MS analysis; assay type: ADME, organism-based; details: in vivo; summary of the method: as §3
[15] = Cmax in Sprague-Dawley rat at 1 mg/kg, po measured up to 8 hrs by LC-MS/MS analysis; assay type: ADME, organism-based; parameters: route oral, dose 1 mg/kg, time <=8; details: in vivo; summary of the method: as §3
[16] = Tmax in Sprague-Dawley rat at 1 mg/kg, po measured up to 8 hrs by LC-MS/MS analysis; assay type: ADME, organism-based; details: in vivo; summary of the method: as §3
[17] = Elimination half life in Sprague-Dawley rat at 1 mg/kg, po measured up to 8 hrs by LC-MS/MS analysis; assay type: ADME, organism-based; details: in vivo, read-out: beta t1/2 (converted); summary of the method: as §3
[18] = AUC infinity in Sprague-Dawley rat at 1 mg/kg, po measured up to 8 hrs by LC-MS/MS analysis; assay type: ADME, organism-based; parameters: route oral, dose 1 mg/kg, time <=8; details: in vivo

- IC50 (Transthyretin): 10 µM
SMILES: CC(=O)Oc1cccc2c1C(=O)c1ccc(C(=O)O)cc1C2=O

- IC50 (Transthyretin): 10 µM
SMILES: O=C(O)c1ccc2c(=O)c3cc(Cl)ccc3oc2c1

- IC50 (Transthyretin): 12 µM
SMILES: O=C1c2ccccc2C(=O)c2c(O)c(O)cc(O)c21 [PURPURIN]

- IC50 (Transthyretin): 13 µM
SMILES: Cc1cc(C(=O)O)cc2c1C(=O)c1ccccc1C2=O

- IC50 (Transthyretin): 22 µM
SMILES: CCOc1cccc2c1C(=O)c1ccc(C(=O)O)cc1C2=O

- IC50 (Transthyretin): 5.4 µM
SMILES: CC(=O)Oc1cccc2c1C(=O)c1c(OC(C)=O)cc(C(=O)O)cc1C2=O [DIACEREIN]

- IC50 (Transthyretin): 12 µM
SMILES: O=C(O)c1cc(O)c2c(c1)C(=O)c1cccc(O)c1C2=O [RHEIN]

- IC50 (Transthyretin): > 100 µM
SMILES: Cc1cc(O)c2c(c1)C(=O)c1cccc(O)c1C2=O [CHRYSOPHANOL]

- IC50 (Transthyretin): 12 µM
SMILES: O=C(O)c1ccc2oc3ccc(Cl)cc3c(=O)c2c1

- IC50 (Transthyretin): > 100 µM
SMILES: O=C1c2ccc(O)c(O)c2C(=O)c2c(O)ccc(O)c21 [QUINALIZARIN]

- IC50 (Transthyretin): 6.7 µM
- Activity [1]: Active
- remaining at 0.5 h, 1 µM [2]: 88%
- remaining at 0.5 h, 1 µM [3]: 88%
- solubility at 4 h [4]: 2.9 µM (≈ 0.797 µg/mL)
- solubility at 4 h [5]: > 100 µM
- Papp at 4 h, 10 µM [6]: 17 ×10⁻⁶ cm/s
- CLint scaled at 1 µM [7]: 37.9 mL/min/kg
- fraction unbound at 4 h, 1 µM [8]: 0.017
- Cmax [9]: 8650 ng/mL
- half-life [10]: 1.7 h
- AUC(0-inf) [11]: 13200 ng·h/mL
- clearance [12]: 1.27 mL/min/kg
- Vd [13]: 0.164 L/kg
- bioavailability [14]: 69.8%
- Cmax [15]: 1120 ng/mL
- Tmax [16]: 2 h
- half-life [17]: 5 h
- AUC(0-inf) [18]: 9190 ng·h/mL
SMILES: O=C(O)c1cc(Cl)c2oc3ccccc3c(=O)c2c1

- IC50 (Transthyretin): 50 µM
SMILES: O=C(O)c1ccc2c(c1)C(=O)c1cccc(O)c1C2=O

- IC50 (Transthyretin): > 100 µM
SMILES: O=C(O)c1ccc2oc3cc(Cl)ccc3c(=O)c2c1

Second part, the molecule before the results:

SMILES: O=C1c2ccc(O)cc2C(=O)c2c1ccc(O)c2O
- IC50 (Transthyretin): 12 µM

SMILES: O=C(O)c1ccc2c(c1)C(=O)c1c(Cl)c(Cl)c(Cl)c(Cl)c1C2=O
- IC50 (Transthyretin): 21 µM

SMILES: O=C(O)c1ccc2oc3cccc(Cl)c3c(=O)c2c1
- IC50 (Transthyretin): 13 µM

SMILES: Cc1cc(O)c2c(c1)C(=O)c1cc(O)cc(O)c1C2=O [EMODIN]
- IC50 (Transthyretin): > 100 µM

SMILES: COc1cc(O)c2c(c1)C(=O)c1cc(C)cc(O)c1C2=O [PHYSCION]
- IC50 (Transthyretin): > 100 µM

SMILES: O=C(O)c1cc(Cl)c2oc3c(Cl)cccc3c(=O)c2c1
- IC50 (Transthyretin): 9.1 µM

SMILES: O=C(O)c1ccc2oc3ccccc3c(=O)c2c1
- IC50 (Transthyretin): 22 µM

SMILES: Cc1cc(C(=O)O)cc2c(=O)c3ccccc3oc12
- IC50 (Transthyretin): 6.5 µM
- Activity [1]: Active
- remaining at 0.5 h, 1 µM [2]: 88%
- remaining at 0.5 h, 1 µM [3]: 88%
- solubility at 4 h [4]: 2 µM (≈ 0.508 µg/mL)
- solubility at 4 h [5]: > 100 µM
- Papp at 4 h, 10 µM [6]: 18 ×10⁻⁶ cm/s
- CLint scaled at 1 µM [7]: 35.7 mL/min/kg
- fraction unbound at 4 h, 1 µM [8]: 0.0073
- Cmax [9]: 19200 ng/mL
- half-life [10]: 2.4 h
- AUC(0-inf) [11]: 7520 ng·h/mL
- clearance [12]: 2.22 mL/min/kg
- Vd [13]: 0.148 L/kg
- bioavailability [14]: 34.9%
- Cmax [15]: 476 ng/mL
- Tmax [16]: 0.25 h
- half-life [17]: 4.4 h
- AUC(0-inf) [18]: 2620 ng·h/mL

SMILES: CC(C)=CCc1c(O)cc2oc3cc(O)c(O)c(CC=C(C)C)c3c(=O)c2c1O
- IC50 (Transthyretin): 10 µM
